We go through two compounds from ChEMBL document CHEMBL2440113, “Synthesis, radiofluorination, and in vivo evaluation of novel fluorinated and iodinated radiotracers for PET imaging and targeted radionuclide therapy of melanoma” (J Med Chem, 2013).

Series [1] deals with Liver. The experiment in a line: Stability of the compound in liver of C57BL/6J mouse harboring mouse B16-Bl6 cells assessed as unchanged drug level at 18 MBq, iv after 2 hrs. The settings on record: in vivo. Type of series: ADME, organism-based. Put shortly:
(§1)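 Metabolite analysis in six B16Bl6 tumour-bearing mice given 18 MBq iv, killed at 30 min, 1 h or 2 h. Plasma (centrifuged) and bladder urine were injected directly. Pooled tumours, eyes and livers were homogenized in MeOH/NH₄OH 99.8:0.2, centrifuged, filtered and concentrated. Samples ran on radio-HPLC (C18, MeOH/H₂O/NH₄OH gradient) in duplicate; result is % unchanged tracer of total radioactivity.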

Series [2] is described as follows: Stability of the compound in eyes of C57BL/6J mouse harboring mouse B16-Bl6 cells assessed as unchanged drug level at 18 MBq, iv after 2 hrs. In kind it is ADME, organism-based, Eye. The settings on record: read-out: Stability. Put shortly: as §1
A short description of series [3]: Stability of the compound in tumor of C57BL/6J mouse harboring mouse B16-Bl6 cells assessed as unchanged drug level at 18 MBq, iv after 2 hrs. In kind it is ADME, organism-based, Neoplasm. The settings on record: read-out: Stability. In a few lines:
as §1

For another series, the system named is Blood. The experiment in a line: Stability of the compound in blood of C57BL/6J mouse harboring mouse B16-Bl6 cells assessed as unchanged drug level at 18 MBq, iv after 2 hrs. In kind it is ADME, organism-based. The settings on record: in vivo. Put shortly:
as §1

Series [4] in a line: Stability of the compound in urine of C57BL/6J mouse harboring mouse B16-Bl6 cells assessed as unchanged drug level at 18 MBq, iv after 1 hr. Type of series: ADME, organism-based. As to conditions: read-out: Stability. Put shortly:
as §1

A short description of series [5]: Stability of the compound in liver of C57BL/6J mouse harboring mouse B16-Bl6 cells assessed as unchanged drug level at 18 MBq, iv after 1 hr. Type of series: ADME, organism-based. As to conditions: read-out: Stability. Put shortly: as §1
Series [6] in a line: Stability of the compound in eyes of C57BL/6J mouse harboring mouse B16-Bl6 cells assessed as unchanged drug level at 18 MBq, iv after 1 hr. In kind it is ADME, organism-based, Eye. As to conditions: read-out: Stability. Put shortly:
as §1

A short description of series [7]: Stability of the compound in tumor of C57BL/6J mouse harboring mouse B16-Bl6 cells assessed as unchanged drug level at 18 MBq, iv after 30 mins. In kind it is ADME, organism-based, Neoplasm. As to conditions: read-out: Stability.
Series [8] has as its system Mus musculus. As to the kind of experiment: Biodistribution in colon and feces of C57BL/6J mouse harboring mouse B16-Bl6 cells at 9 to 12 MBq, iv after 3 hrs by PET analysis. As to conditions: in vivo. In kind it is ADME, organism-based. In a few lines: (§2)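 Ex vivo dissection in B16Bl6-bearing C57BL/6J mice (3x10⁵ cells s.c. right shoulder), done at day 10 or 14 after implantation. The ¹⁸F tracer was given i.v. at 9-12 MBq. Mice were killed by CO₂ at 1, 2 or 3 h. Tumor, organs and tissues were excised, weighed and gamma-counted, then decay-corrected and expressed as %ID/g. n=3-6 per group; mean ± SD.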

Series [9] has as its system Liver. As to the kind of experiment: Biodistribution in liver of C57BL/6J mouse harboring mouse B16-Bl6 cells at 9 to 12 MBq, iv after 3 hrs by PET analysis. In kind it is ADME, organism-based. The settings on record: in vivo. In a few lines:
as §2

The test system of series [10] is Mus musculus. As to the kind of experiment: Biodistribution in eyes of C57BL/6J mouse harboring mouse B16-Bl6 cells at 9 to 12 MBq, iv after 3 hrs by PET analysis. In kind it is ADME, organism-based, Eye. As to conditions: in vivo. Put shortly: as §2
For another series, the system named is Muscle tissue. As to the kind of experiment: Biodistribution in muscle of C57BL/6J mouse harboring mouse B16-Bl6 cells at 9 to 12 MBq, iv after 3 hrs by PET analysis. Type of series: ADME, organism-based. As to conditions: in vivo. Put shortly:
as §2

Another series deals with Heart. The experiment in a line: Biodistribution in heart of C57BL/6J mouse harboring mouse B16-Bl6 cells at 9 to 12 MBq, iv after 2 hrs by PET analysis. Type of series: ADME, organism-based. As to conditions: in vivo. In a few lines:
as §2

Series [11] has as its system Spleen. As to the kind of experiment: Biodistribution in spleen of C57BL/6J mouse harboring mouse B16-Bl6 cells at 9 to 12 MBq, iv after 2 hrs by PET analysis. Type of series: ADME, organism-based. As to conditions: in vivo. Put shortly: as §2
The test system of series [12] is Mus musculus. As to the kind of experiment: Biodistribution in cecum of C57BL/6J mouse harboring mouse B16-Bl6 cells at 9 to 12 MBq, iv after 2 hrs by PET analysis. As to conditions: in vivo. In kind it is ADME, organism-based, Caecum. In a few lines:
as §2

Series [13] has as its system Liver. The experiment in a line: Biodistribution in liver of C57BL/6J mouse harboring mouse B16-Bl6 cells at 9 to 12 MBq, iv after 2 hrs by PET analysis. In kind it is ADME, organism-based. As to conditions: in vivo. In a few lines:
as §2

In series [14] the test system is Spleen. The experiment in a line: Biodistribution in spleen of C57BL/6J mouse harboring mouse B16-Bl6 cells at 9 to 12 MBq, iv after 1 hr by PET analysis. The settings on record: in vivo. In kind it is ADME, organism-based. Put shortly: as §2
The subject of another series is Pancreas. As to the kind of experiment: Biodistribution in pancreas of C57BL/6J mouse harboring mouse B16-Bl6 cells at 9 to 12 MBq, iv after 1 hr by PET analysis. In kind it is ADME, organism-based. As to conditions: in vivo. In a few lines: as §2
Series [15] concerns Mus musculus. As to the kind of experiment: Biodistribution in colon and feces of C57BL/6J mouse harboring mouse B16-Bl6 cells at 9 to 12 MBq, iv after 1 hr by PET analysis. In kind it is ADME, organism-based. The settings on record: in vivo. Put shortly:
as §2

Series [16] has as its system Mus musculus. The experiment in a line: Biodistribution in tumor of C57BL/6J mouse harboring mouse B16-Bl6 cells at 8 to 12 MBq, iv after 1 hr by PET analysis. Type of series: ADME, organism-based, Neoplasm. As to conditions: in vivo. In a few lines: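 Static whole-body PET at 1 h after tail-vein injection of [18F]tracer (9-12 MBq/0.15 mL) in C57BL/6J mice carrying subcutaneous B16Bl6 shoulder tumours (3x10⁵ cells), imaged day 10 or 14. Mice under ketamine/xylazine ip. 25 min acquisition, OSEM reconstruction. ROI % ID/g = counts/g/min ÷ injected dose; ratios = tumour % ID/g ÷ organ % ID/g. n=2-8; mean ± SD.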

A short description of series [17]: Stability of the compound in urine of C57BL/6J mouse harboring mouse B16-Bl6 cells assessed as unchanged drug level at 18 MBq, iv after 2 hrs. In kind it is ADME, organism-based. The settings on record: in vivo. In a few lines:
as §1

The test system of series [18] is Mus musculus. The experiment in a line: Ratio of drug level in tumor to bone in C57BL/6J mouse harboring mouse B16-Bl6 cells at 9 to 12 MBq, iv after 3 hrs by PET analysis. As to conditions: in vivo.

Each structure is given as a SMILES string.

As to `CCN(CCNC(=O)c1cnc2cc(I)ccc2n1)CCOCCOCCOCC[18F]`, the Stability result (in the series on Liver [1]; in the series with Blood; in series [17]) was “Unstable” in each case. Further, the remaining at 2 h in series [2] and in series [3] was more than 99% in each case. For the same compound, the remaining at 1 h in series [4] was 0.1%; in series [5] it was 8%; in [6], more than 99%. Also, in series [7], the remaining at 0.5 h is more than 99%. The Drug uptake is 8.09 % ID/g in the series on Mus musculus [8]; 1.99 % ID/g in the series with Liver [9]; 17.96 % ID/g in the series with Mus musculus [10]; 0.81 % ID/g in the series on Muscle tissue; 2.14 % ID/g with Heart; 2.88 % ID/g in the series with Spleen [11]. For the same compound, the Drug uptake in the series on Mus musculus [12] was determined as 8.94 % ID/g; in the series on Liver [13], 1.88 % ID/g; in the series with Spleen [14] it was 3.72 % ID/g; in the series on Pancreas, 2.09 % ID/g; in the series on Mus musculus [15], 7.17 % ID/g; with Mus musculus [16], 14.33 % ID/g. In addition, the Ratio in the series with Mus musculus [18] is 3.7.
As for `CCN(CCNC(=O)c1cnc2cc(I)ccc2n1)CCOCCOCCOCCOCCOCCOCCOCC[18F]`, the Drug uptake in the series with Mus musculus [8] turned out to be 12.63 % ID/g; in the series on Liver [9] it was 2.6 % ID/g; with Mus musculus [10], 13.43 % ID/g; in the series with Muscle tissue it was 1.11 % ID/g; with Heart it was 1.7 % ID/g; in the series with Spleen [11] it was 2.38 % ID/g. For the same compound, the Drug uptake in the series on Mus musculus [12] amounted to 12.1 % ID/g; in the series with Liver [13], 2.31 % ID/g; in the series with Spleen [14], 2.35 % ID/g; in the series on Pancreas, 2.63 % ID/g; in the series with Mus musculus [15], 7.39 % ID/g; with Mus musculus [16], 6.63 % ID/g. The Ratio with Mus musculus [18] is reported as 2.16.
